In test [1] the target is T1, P2Y purinoceptor 2 (Homo sapiens, UniProt P41231). The experiment in a line: Inhibitory concentration against P2Y2 receptor expressed in 1321N1 astrocytoma Cells; (n=3).
The target in test [2] is T2, P2X purinoceptor 3 (Rattus norvegicus, UniProt P49654).
T2 sequence (P49654 whole entry): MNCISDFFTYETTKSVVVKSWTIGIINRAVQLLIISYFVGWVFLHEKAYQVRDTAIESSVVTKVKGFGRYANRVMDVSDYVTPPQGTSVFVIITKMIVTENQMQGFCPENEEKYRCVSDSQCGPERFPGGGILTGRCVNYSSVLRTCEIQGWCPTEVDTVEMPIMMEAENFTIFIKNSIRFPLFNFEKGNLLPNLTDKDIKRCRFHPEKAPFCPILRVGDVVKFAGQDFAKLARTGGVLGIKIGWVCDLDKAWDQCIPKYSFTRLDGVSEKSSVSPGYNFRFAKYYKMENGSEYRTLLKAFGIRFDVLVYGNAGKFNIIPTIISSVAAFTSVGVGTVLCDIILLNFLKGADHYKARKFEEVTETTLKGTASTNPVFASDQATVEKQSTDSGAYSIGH
Kind of test: Inhibitory concentration against rat P2X purinoceptor 3 expressed in Xenopus laevis oocytes. The format is functional, cell-based, Oocyte. An outline of the steps: (§1)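 Two-electrode voltage clamp on Xenopus laevis oocytes expressing recombinant rat or human P2X subtypes, recording receptor-mediated currents. IC50 values came from nonlinear least-squares Hill fits to pooled concentration-inhibition data; mean ± SEM from at least three experiments.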

A further test deals with T3, P2X purinoceptor 1 (Homo sapiens, UniProt P51575).
T3 sequence (P51575 whole entry): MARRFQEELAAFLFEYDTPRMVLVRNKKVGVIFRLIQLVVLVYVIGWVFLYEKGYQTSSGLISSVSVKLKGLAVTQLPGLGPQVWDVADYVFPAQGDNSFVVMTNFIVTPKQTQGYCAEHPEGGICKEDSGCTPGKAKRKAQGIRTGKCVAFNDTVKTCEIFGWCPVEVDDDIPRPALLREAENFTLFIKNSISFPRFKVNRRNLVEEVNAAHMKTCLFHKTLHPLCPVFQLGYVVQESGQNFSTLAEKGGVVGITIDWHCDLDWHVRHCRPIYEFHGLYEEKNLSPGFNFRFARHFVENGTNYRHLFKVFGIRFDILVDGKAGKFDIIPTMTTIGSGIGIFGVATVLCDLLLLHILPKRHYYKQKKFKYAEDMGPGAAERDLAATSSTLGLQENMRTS
Kind of test: Inhibitory concentration against human P2X purinoceptor 1 expressed in Xenopus laevis oocytes. The format is functional, cell-based, Oocyte. The gist of the method: as §1

The target of test [3] is T4, P2X purinoceptor 3 (Homo sapiens, UniProt P56373).
T4 sequence (P56373 whole entry): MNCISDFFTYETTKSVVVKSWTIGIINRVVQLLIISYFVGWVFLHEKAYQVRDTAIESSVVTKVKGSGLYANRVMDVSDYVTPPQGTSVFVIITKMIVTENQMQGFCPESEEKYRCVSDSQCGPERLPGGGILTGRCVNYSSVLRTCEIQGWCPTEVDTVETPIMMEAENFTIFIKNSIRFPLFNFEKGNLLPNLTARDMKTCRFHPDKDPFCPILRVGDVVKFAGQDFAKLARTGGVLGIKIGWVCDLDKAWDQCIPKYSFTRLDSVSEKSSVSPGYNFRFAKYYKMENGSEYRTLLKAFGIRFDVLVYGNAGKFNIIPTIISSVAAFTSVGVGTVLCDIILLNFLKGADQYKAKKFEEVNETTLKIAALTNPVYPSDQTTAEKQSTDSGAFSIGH
Kind of test: Inhibitory concentration against human P2X purinoceptor 3 expressed in Xenopus laevis oocytes. The class given is functional, cell-based, Oocyte. The gist of the method:
as §1

Test [4] deals with T5, P2Y purinoceptor 11 (Homo sapiens) (UniProt Q96G91).
T5 sequence (whole entry): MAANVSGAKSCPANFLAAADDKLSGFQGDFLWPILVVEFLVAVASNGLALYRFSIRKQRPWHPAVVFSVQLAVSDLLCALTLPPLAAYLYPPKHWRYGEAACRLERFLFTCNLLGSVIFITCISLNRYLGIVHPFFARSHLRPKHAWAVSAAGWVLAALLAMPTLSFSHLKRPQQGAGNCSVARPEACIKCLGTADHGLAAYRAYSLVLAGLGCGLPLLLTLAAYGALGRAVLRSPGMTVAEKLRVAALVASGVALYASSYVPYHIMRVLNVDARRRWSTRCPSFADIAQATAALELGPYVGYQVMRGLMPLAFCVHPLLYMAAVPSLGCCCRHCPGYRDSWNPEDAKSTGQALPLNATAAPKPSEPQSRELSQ
The experiment in a line: Relative potency was measured against P2Y purinoceptor 11. The class given is functional.

The target in test [5] is T1, P2Y purinoceptor 2. Kind of test: Percent inhibition of agonist-induced calcium mobilization at P2Y purinoceptor 2 recombinantly expressed in human HEK293 cells at 100 uM dose. The class given is functional, cell-based. Conditions: in the assay text read “native in” for “recombinantly expressed in”. An outline of the steps:
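Single 100 µM antagonist dose, preincubated 30 min at 37 °C, in a Ca2+ fluorescence assay (Oregon Green 488 BAPTA-1/AM). Agonists: 31.6 nM 2-MeSADP for native P2Y1 and 3.16 µM UTP for native P2Y2, both in HEK293 cells; 1 µM ATPγS for recombinant P2Y11 in 1321N1 cells. Response expressed as % of agonist control; mean ± SEM, n ≥ 3.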

Test [6] has as its target T5, P2Y purinoceptor 11 (Homo sapiens). The experiment in a line: Percent inhibition of agonist-induced calcium mobilization at P2Y purinoceptor 11 recombinantly expressed in human 1321N1 astrocytoma cells at 100 uM dose.

T1 sequence (P41231 whole entry): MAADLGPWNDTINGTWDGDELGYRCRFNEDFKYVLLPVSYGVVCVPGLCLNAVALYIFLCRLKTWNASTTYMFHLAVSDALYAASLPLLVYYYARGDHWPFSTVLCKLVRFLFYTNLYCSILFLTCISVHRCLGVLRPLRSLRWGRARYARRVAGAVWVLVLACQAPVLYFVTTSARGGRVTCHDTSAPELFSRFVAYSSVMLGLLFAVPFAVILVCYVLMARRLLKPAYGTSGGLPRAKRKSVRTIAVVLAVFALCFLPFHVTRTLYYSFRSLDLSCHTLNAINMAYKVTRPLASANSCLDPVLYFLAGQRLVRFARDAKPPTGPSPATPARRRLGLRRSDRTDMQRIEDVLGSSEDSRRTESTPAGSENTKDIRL

Turning to `O=C(Nc1cccc(C(=O)Nc2cc(C(=O)Nc3ccc(S(=O)(=O)O)c4cc(S(=O)(=O)O)cc(S(=O)(=O)O)c34)ccc2F)c1)Nc1cccc(C(=O)Nc2cc(C(=O)Nc3ccc(S(=O)(=O)O)c4cc(S(=O)(=O)O)cc(S(=O)(=O)O)c34)ccc2F)c1`, the half-inhibitory concentration (IC50) at P2Y purinoceptor 2 [1] is 170000 nM; on P2X purinoceptor 3 [2] it was 776 nM; against P2X purinoceptor 1, 63.1 nM; against P2X purinoceptor 3 [3], 355 nM. In test [4], this compound returned a Rel potency of 100. Further, the inhibition on P2Y purinoceptor 2 [5] is 42.8%; in test [6], 96.6%.
